Compound activity as filed in PubChem BioAssay.
Calb FLC – affects C. albicans growth with fluconazole; C. albicans CaCi-2 (fluconazole-resistant clinical isolate) + fluconazole, Alamar Blue growth, 48 h; growth inhibition, % (test concentration not listed); 0.57% of 300,000 active;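 active means growth inhibition above about 58% in most replicates, limit read from the data, passing the limit was not always enough; inconclusive means exactly half the replicates above a set limit; inactive means most replicates below a set limit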;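 further: all wells also contain fluconazole at 8 µg/ml as a sub-toxic cotreatment; 0% = median of DMSO wells and 100% = median of geldanamycin control wells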
SKKanGAS inh – inhibitors of SKKanGAS S. pyogenes growth in kanamycin (SK-promoter or general growth effect); BacTiter-Glo, 6 h; inhibition, % at 7.5 µM; 1.3% of 300,000 active; AID 1662;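 active means mean replicate score, as percent of positive control median, at least 50; inconclusive means mean below 50 but one replicate at or above 50; inactive means mean and every replicate below 50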;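 further: strain carries kanamycin resistance gene driven by streptokinase promoter and grows in 40 µg/ml kanamycin; loss of luminescence reflects streptokinase promoter inhibition or plain growth inhibition; 0% = median of DMSO wells and 100% = positive control at its reference dose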
ARFGAP1 inhibitor – rat ARFGAP1 inhibition | Q62848 | Arfgap1-stimulated ARF1 GTP hydrolysis, GDP FP detection | inhibition, % at 16.5 µM | 0.26% of 360,000 active;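 active means inhibition above a per-plate limit, mean inhibition of low control wells plus 3 SD, cut at about 25% in these data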;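 further: 0% = DMSO wells with enzyme and 100% = wells lacking Arfgap1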
Target sequence (Q62848 1-136 limits assumed): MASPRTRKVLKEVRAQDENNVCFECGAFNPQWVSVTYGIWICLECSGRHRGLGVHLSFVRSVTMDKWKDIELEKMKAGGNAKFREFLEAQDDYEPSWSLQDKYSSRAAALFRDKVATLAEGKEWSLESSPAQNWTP
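Material: truncated rat Arfgap1 GAP domain; Incubation: compound-enzyme preincubation 20 min, reaction 120 min, detection 60 min, 25 °C; Read-out: percent inhibition of Arfgap1-stimulated GTP hydrolysis; Technique: FP, GDP Alexa 633 tracer displaced from anti-GDP antibody, 620/688 nm; Controls: No-Arfgap1 wells (100%) versus DMSO full-reaction wells (0%); Replication: single well per compound.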
ASAP1 inh – ASAP1 ArfGAP inhibition. AID 624377. inhibition, % at 16.5 µM. 0.19% of 360,000 active. ASAP1-stimulated ARF1 GTP hydrolysis, GDP FP detection; in the data active means inhibition above about 25%;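 further: 0% = vehicle with enzyme and substrate and 100% = no enzyme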
HGIII-sPLA2 inh – Inhibits HGIII-sPLA2 liposome hydrolysis, primary screen | Q9NZ20 | QFRET BODIPY PC-A2 liposome hydrolysis, fluorescence | inhibition, % at 12.2 µM | 0.56% of 370,000 active | AID 743126;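 active means inhibition above mean plus 3 SD of compounds lying within the high and low control bounds, cut at about 19% in these data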;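 further: 0% = median of test compound wells and 100% = no enzyme DMSO wells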
Target sequence (Q9NZ20 whole entry, looked up): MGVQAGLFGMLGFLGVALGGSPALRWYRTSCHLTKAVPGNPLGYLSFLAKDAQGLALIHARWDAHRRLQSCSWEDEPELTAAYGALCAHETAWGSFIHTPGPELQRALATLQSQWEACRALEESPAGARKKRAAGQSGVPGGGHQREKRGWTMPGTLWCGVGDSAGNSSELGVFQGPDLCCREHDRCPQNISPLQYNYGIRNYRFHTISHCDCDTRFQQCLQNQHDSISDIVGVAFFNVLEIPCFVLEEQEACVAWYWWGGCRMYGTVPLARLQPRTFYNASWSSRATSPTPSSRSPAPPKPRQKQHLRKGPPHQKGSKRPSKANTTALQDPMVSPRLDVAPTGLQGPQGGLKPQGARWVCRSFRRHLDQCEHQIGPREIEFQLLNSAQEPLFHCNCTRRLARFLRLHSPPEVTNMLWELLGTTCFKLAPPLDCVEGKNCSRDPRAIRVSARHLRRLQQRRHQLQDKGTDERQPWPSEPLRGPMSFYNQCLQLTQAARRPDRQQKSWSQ
The depositor's hits bear a star; ? = inconclusive; . = no result given; ! = not confirmed by another sample. Sampled rows, rich in hits. Any-hit rate of the full collection: about 2.3%.

SMILES | Calb FLC | SKKanGAS inh | ARFGAP1 inhibitor | ASAP1 inh | HGIII-sPLA2 inh
CC1CN(S(=O)(=O)c2ccc(C(=O)Nc3nnc(-c4ccco4)o3)cc2)CC(C)O1 (centres undefined) | -36.0 | 5.8 | 5.5 | -0.3 | -16.0
COc1cccc(NC(=O)CN(C)C(=O)/C=C/c2cn(-c3ccccc3)nc2-c2ccc(C)cc2)c1 | -1.0 | 23.6 | 4.3 | 0.5 | -30.4
COc1cc2sc3cc(NCCCN4CCOCC4)ccc3c(=O)c2cc1OC | . | . | 31.5* | 11.2 | -16.6
CC1C/C(=N\Nc2ccc(S(N)(=O)=O)cc2[N+](=O)[O-])CC(C)(C)C1 (centres undefined) | -6.2 | -0.5 | 2.2 | -6.0 | 16.9
Cn1c(Cc2cccs2)nnc1SCC(=O)Nc1ccc(OCc2ccccc2)cc1 | . | . | . | . | -17.1
Cc1cccc(C)c1NC(=S)N/N=C/c1ccc(OCCC(C)C)cc1 | -0.6 | 66.5* | -4.3 | -9.7 | -1.3
C/C(=N\NC(=O)c1ccc(Cl)cc1)c1ccc(Br)s1 | 24.2 | 36.4 | 11.1 | 22.0 | 3.3
COC(=O)C1=C(C)N(Cc2ccccc2)C(=S)NC1c1ccc(Cl)cc1 (centres undefined) | . | . | 4.5 | 9.4 | 7.0
O=C(NCC1COc2ccccc2O1)c1ccc(NC(=O)C(Cl)Cl)cc1 (centres undefined) | . | . | . | . | -2.7
Cc1ccc(NC(=O)CN2C(=O)S/C(=C\c3cccn3-c3cccc(C(=O)O)c3)C2=O)c(C)c1 | -8.9 | 58.7* | . | . | .
COc1cc(NC(=O)c2cccc([N+](=O)[O-])c2)ccc1NC(=O)c1ccco1 | -8.5 | -3.6 | -2.0 | -4.8 | 2.3
CCN=C1NC(c2cccc(F)c2)C(C(=O)OC)=C(C)N1Cc1ccccc1C(F)(F)F (centres undefined) | . | . | 3.1 | 1.3 | 5.3
COC(=O)c1ccc(NC(=O)CCN2CCN(CCC(=O)Nc3ccc(C(=O)OC)cc3)CC2)cc1 | 13.4 | -0.2 | -2.0 | 1.5 | -6.9
CC[C@@H](C)[C@H](NC(=O)OC(C)(C)C)c1nnc(S(=O)(=O)Cc2cc(C)ccc2C)o1 | -4.0 | 51.7* | 7.4 | -4.2 | -13.0
O=C(Nc1nnc(-c2ccccc2)o1)C1CCCN1S(=O)(=O)c1cccs1 (centres undefined) | 3.8 | -0.2 | 4.5 | 0.3 | 14.0
CC(=O)Nc1ccc(N2C(=O)CSC2c2ccc(F)cc2)cc1 (centres undefined) | 7.3 | 0.1 | 5.4 | 5.2 | 3.6
C=CCN1C(=O)[C@H](CC(=O)N2CCCC2)[C@@]2(C(=O)OCC)CCCC=C12 | . | . | . | . | 3.3
S=C(NCc1ccccn1)Nc1cccc(Cl)c1 | -8.0 | -9.0 | 6.4 | 2.1 | 4.5
O=C(CCC(=O)Nc1ccccc1Cl)NNS(=O)(=O)c1ccc(Cl)cc1 | 110.6* | . | -3.1 | -4.5 | -4.0
CCC(=O)NC(c1cc(Cl)c2cccnc2c1O)C(C)C (centres undefined) | . | . | -6.2 | -17.2 | 11.5
Cc1ccc2c(c1)N(CCCC(=O)N(C)Cc1ccccc1F)C(=O)CO2 | . | . | . | . | -1.9
O=C(NCc1ccccc1)c1sc(=S)n2c1[nH]c(=O)c1ccccc12 | 87.2* | 44.5 | 5.6 | 4.4 | -3.0
Nc1ccn([C@@H]2O[C@H](C(=O)N[C@H](Cc3ccccc3)C(=O)N3CCN(C(=O)N4CCCCC4)CC3)[C@@H](O)[C@H]2O)c(=O)n1 | . | . | 5.5 | -4.9 | -2.8
Cc1onc(-c2ccccc2Cl)c1C(=O)Nc1sc2c(c1C#N)CCC2 | 76.7* | 7.5 | 8.6 | 15.2 | 2.0
COc1ccc(S(=O)(=O)N2CCCc3nc(-c4ccc(Br)cc4)ccc32)cc1 | . | . | 1.8 | -4.3 | -5.5
SMILES | Calb FLC | SKKanGAS inh | ARFGAP1 inhibitor | ASAP1 inh | HGIII-sPLA2 inh
O=C(O)CCn1cc(/C=C\C(=O)c2ccc(Cl)cc2)c(-c2cccc(Br)c2)n1 | 3.9 | 79.2* | -2.4 | -3.0 | -51.4
Oc1ccccc1C=NNc1nc2ccccc2s1 | . | . | 16.5 | -2.4 | -10.8
C/C(=N\Nc1cc(C)nc(-c2ccccc2O)n1)c1ccccc1O | ? | 73.8* | 1.6 | -1.2 | -4.2
CN(CCCOC(=O)c1cccs1)C1CN(Cc2cn(Cc3ccccc3Cl)nn2)S(=O)(=O)C1 (centres undefined) | . | . | . | . | 0.3
Oc1ccccc1C(Nc1nccs1)c1ccc2cccnc2c1O (centres undefined) | 94.5* | 74.9* | 7.9 | -4.0 | 18.1
CCOC(=O)c1nn(-c2cccc(OC)c2)c2nc(Nc3ccccc3)cc(=O)n12 | -2.3 | 62.4* | -2.6 | 12.1 | 0.3
N#C/C(=C(/O)CN1CCN(c2ccccc2F)CC1)c1nc(-c2ccccc2)cs1 | 12.9 | 55.3* | -8.2 | -1.0 | -23.9
O=[N+]([O-])c1ccc(C2CCCC/C2=N/OCc2ccc(F)cc2)c([N+](=O)[O-])c1 (centres undefined) | 115.2* | 12.3 | -2.2 | 1.0 | 5.5
Cc1ccsc1C(=O)Nc1nnc(-c2ccco2)o1 | 68.6 | 83.1* | -1.5 | 0.8 | -3.4
CC(=O)Nc1nc(=O)c2ccccc2s1 | 42.2 | -1.1 | 2.1 | -1.1 | 7.3
O=C(Sc1cccc2cccnc12)c1ccccc1Br | 112.0* | 67.1* | 14.1 | -5.1 | -1.9
O=C(NC(=S)NNC(=O)[C@H]1C[C@@H]1c1ccccc1)c1ccc(F)cc1 | -2.3 | 82.2* | -1.1 | 8.2 | 2.5
COc1cc(OC)cc(C(=O)NC(=S)NNC(=O)[C@H]2C[C@@H]2c2ccccc2)c1 | -27.1 | 105.0* | -1.0 | -0.5 | -7.3
Cc1nc2ccc(NC(=O)COc3ccccc3)cc2s1 | 107.7* | . | -5.8 | -0.5 | -0.9
CN(C)S(=O)(=O)Oc1cccc(C(=O)Nc2ccc(Cl)c(Cl)c2)c1 | 91.8* | 7.9 | 4.8 | 13.5 | -49.3
CC(=O)Nc1ccc(NC(=O)CSc2nnc(-c3cccs3)o2)cc1 | . | . | . | . | 10.4
OC[C@@H]1CN(Cc2cccc3ccccc23)C[C@H](n2cnc3c(NCc4ccco4)ncnc32)O1 | . | . | 12.4 | 1.9 | -26.1
O=[N+]([O-])c1cccc(/C=N/Nc2nc(N3CCCCC3)nc(N3CCCCC3)n2)c1 | -9.3 | 51.6* | -6.6 | -10.3 | 1.3
COc1ccc(N=Nc2cc(-c3ccccc3)ccc2O)cc1 | 1.2 | 55.8* | 6.6 | -0.7 | 5.3
COc1ccc(NC(=O)CSc2nc(O)cc(=O)n2-c2ccccc2)cc1 | 5.4 | 88.3* | -3.4 | 14.2 | -0.1
COc1cc(OC)cc(C(=O)NC(=S)NNC(=O)Cc2cccs2)c1 | 32.4 | 69.6* | -6.5 | 3.3 | -6.8
Cc1ccc2ccc(C(Nc3ccccn3)c3ccccc3)c(O)c2n1 (centres undefined) | -4.7 | 85.3* | 10.0 | -19.9 | 16.0
CCCc1ccc(-c2cc(N)n[nH]2)cc1 | -5.0 | 112.6* | 5.9 | -7.1 | -0.7
CN(C)c1ccc(-c2n(C)c3ccccc3[n+]2C)cc1 | 101.7* | -10.6 | 13.9 | 9.8 | 5.2
Clc1ccc(-c2csc(N3CCc4ccccc4C3)n2)cc1 | 1.2 | 55.6* | 1.0 | -0.3 | 1.9
CCS(=O)(=O)N1Cc2ccccc2CC1C(=O)Nc1nnc(SCc2ccc(C#N)cc2)s1 (centres undefined) | 0.5 | 59.6* | -2.2 | 10.8 | -38.7
COc1cccc(N=Nc2ccc3cccnc3c2O)c1 | 86.3* | 117.6* | -7.6 | -25.0 | 11.6
